Molecules are shown by their SMILES. ≈ marks a conversion by molar mass, not a printed value. Calls of active or inactive are those of the source. The calls are words filed in the database; no cut-off is given here.

The test system of experiment [1] is Aspergillus fumigatus. Nature of the experiment: Ratio of FKS1 expression in Aspergillus fumigatus isolate AT to BTU expression in Aspergillus fumigatus ATCC 13073 at 0.25 ug/ml by RT-PCR. The class given is functional. A digest of the protocol:
(§1)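 Strains grown 24 h at 37°C with shaking (150 rpm) in RPMI 1640, with and without 0.25 μg/ml caspofungin. FKS1 transcript measured by real-time PCR, normalised to housekeeping genes (BTU, PMA1). Reported as the expression ratio of AT isolate to each reference strain.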

Experiment [2] concerns Aspergillus fumigatus. Description: Antimicrobial activity against Aspergillus fumigatus isolate AT assessed as amount of galactose in the alkali-insoluble fraction at 0.04 ug/ml. The class given is functional. In a few lines: (§2)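 Mycelia pretreated by culture with 0.04 μg/ml caspofungin. Cell wall boiled twice in Tris-EDTA-SDS-mercaptoethanol, then alkali-fractionated twice (1 M NaOH/0.05 M NaBH₄, 70°C). Alkali-insoluble fraction (100 μg) digested overnight at 37°C with recombinant endo-β(1,3)-glucanase LamA in pH 6.0 acetate buffer. Read by HPAEC and reducing-sugar assay; hexoses by GC with meso-inositol internal standard. Pretreated values are means of two samples.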

Experiment [3] relates to Aspergillus fumigatus. Description: Ratio of FKS1 expression in Aspergillus fumigatus isolate AT to PMA1 expression in Aspergillus fumigatus 293 at 0.25 ug/ml by RT-PCR. The class given is functional. A digest of the protocol:
as §1

Experiment [4] deals with Aspergillus fumigatus. Description: Antimicrobial activity against Aspergillus fumigatus isolate DK by Etest method. The format is functional. A digest of the protocol: (§3)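 Etest on RPMI 1640-2% glucose agar plates, run per the manufacturer's recommendations. Caspofungin Etest end point read after 2 days of incubation.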
Experiment [5] deals with Aspergillus fumigatus. Nature of the experiment: Antimicrobial activity against Aspergillus fumigatus isolate AT assessed as amount of glucose in the alkali-insoluble fraction at 0.04 ug/ml. The class given is functional. A digest of the protocol:
as §2

Experiment [6] deals with Aspergillus fumigatus. Description: Antimicrobial activity against Aspergillus fumigatus isolate A29 by Etest method. The format is functional.
Experiment [7] deals with Aspergillus fumigatus. Nature of the experiment: Antimicrobial activity against Aspergillus fumigatus isolate AT assessed as amount of beta-(1,3)-glucan at 0.04 ug/ml. The format is functional. In a few lines: as §2
Experiment [8] deals with Aspergillus fumigatus. Nature of the experiment: Antimicrobial activity against Aspergillus fumigatus isolate AT infected in NMRI mouse assessed as survival rate at 2.25 mg/kg, ip. The class given is functional. The following applies: route intraperitoneal. A digest of the protocol:
(§4)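 NMRI mice (26 to 30 g) immunosuppressed with cyclophosphamide i.p., 200 mg/kg day −3 and 100 mg/kg day 0. Challenged i.v. on day 0 with 1.5 × 10⁵ CFU in groups of 10 to 13. Dosed in 0.25 ml on days 1 to 4 and 7 to 10: caspofungin i.p., posaconazole orally, or glucose i.p. as control. Scored daily. Survivors killed day 11. AT isolate run in two experiments.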

Experiment [9] deals with Aspergillus fumigatus. Nature of the experiment: Antimicrobial activity against Aspergillus fumigatus isolate AT infected in NMRI mouse assessed as reduction in galactomannan index relative to control. The class given is functional, organism-based. A digest of the protocol:
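Mice (NMRI) immunosuppressed with cyclophosphamide i.p. (200 mg/kg day −3, 100 mg/kg day 0). Challenged i.v. on day 0 with 1.5 × 10⁵ CFU. Treated on days 1–4 and 7–10 with caspofungin i.p. 2.25 mg/kg, posaconazole orally 5 or 20 mg/kg, or glucose i.p. (controls). Serum galactomannan index measured by Platelia ELISA on day 11 in survivors.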

For experiment [10], the system named is Aspergillus fumigatus. Nature of the experiment: Antimicrobial activity against Aspergillus fumigatus isolate AT assessed as partial growth inhibition by microdilution method. The format is functional, organism-based. A digest of the protocol:
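Broth microdilution MEC by EUCAST and CLSI methods (one lab used a modified EUCAST inoculum of 5 × 10⁴ cells/ml). Plates inoculated with spores and incubated at 35°C for 24 to 48 h. MEC taken as the lowest concentration giving aberrant growth, read by light microscopy.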

For experiment [11], the system named is Aspergillus fumigatus. Nature of the experiment: Antimicrobial activity against Aspergillus fumigatus isolate AT by Etest method. The class given is functional, organism-based. In a few lines:
as §3

The subject of experiment [12] is Aspergillus fumigatus. Description: Antimicrobial activity against Aspergillus fumigatus isolate AT assessed as FKS1 expression by RT-PCR relative to control. The format is functional, organism-based. In a few lines: as §1
In experiment [13] the test system is Aspergillus fumigatus. Description: Antimicrobial activity against Aspergillus fumigatus isolate DK infected in NMRI mouse assessed as survival rate at 2.25 mg/kg, ip. The format is functional. Particulars: route intraperitoneal. A digest of the protocol:
as §4

Experiment [14] has as its system Aspergillus fumigatus. Nature of the experiment: Antimicrobial activity against Aspergillus fumigatus isolate AT assessed as amount of mannose in the alkali-insoluble fraction at 0.04 ug/ml. The format is functional. In a few lines:
as §2

Experiment [15] relates to Aspergillus fumigatus. Description: Ratio of FKS1 expression in Aspergillus fumigatus isolate AT to BTU expression in Aspergillus fumigatus 293 at 0.25 ug/ml by RT-PCR. The class given is functional. A digest of the protocol:
as §1

Experiment [16] deals with Aspergillus fumigatus. Nature of the experiment: Antimicrobial activity against Aspergillus fumigatus isolate DK by microdilution method. The format is functional. Particulars: read-out: MEC. A digest of the protocol: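 Broth microdilution by the EUCAST method for spore-forming moulds (C. krusei ATCC 6258 control), also a modified EUCAST version with 5 × 10⁴ cells/ml inoculum. Spore-inoculated plates incubated at 35°C for 24 to 48 h, read visually and spectrophotometrically. Azole MIC = lowest dilution giving no growth, ignoring single surface colonies. Echinocandin MEC = lowest concentration giving aberrant growth.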

The subject of experiment [17] is Aspergillus fumigatus. Description: Ratio of FKS1 expression in Aspergillus fumigatus isolate AT to PMA1 expression in Aspergillus fumigatus ATCC 13073 at 0.25 ug/ml by RT-PCR. The class given is functional. A digest of the protocol: as §1
The test system of experiment [18] is Aspergillus fumigatus. Description: Antimicrobial activity against Aspergillus fumigatus isolate DK infected in NMRI mouse assessed as survival rate at 20 mg/kg, po. The class given is functional. A digest of the protocol: as §4
For experiment [19], the system named is Aspergillus fumigatus. Nature of the experiment: Antimicrobial activity against Aspergillus fumigatus isolate AT infected in NMRI mouse assessed as survival rate at 5 mg/kg, po. The class given is functional. In a few lines:
as §4

Experiment [20] has as its system Aspergillus fumigatus. Description: Antimicrobial activity against Aspergillus fumigatus isolate AT infected in NMRI mouse assessed as survival rate at 20 mg/kg, po. The format is functional. A digest of the protocol:
as §4

Experiment [21] concerns Aspergillus fumigatus. Description: Antimicrobial activity against Aspergillus fumigatus isolate DK infected in NMRI mouse assessed as survival rate at 5 mg/kg, po. The format is functional. In a few lines:
as §4

With `CC[C@H](C)C[C@H](C)CCCCCCCCC(=O)N[C@H]1C[C@@H](O)[C@@H](NCCN)NC(=O)[C@@H]2[C@@H](O)CCN2C(=O)[C@H]([C@H](O)CCN)NC(=O)[C@H]([C@H](O)[C@@H](O)c2ccc(O)cc2)NC(=O)[C@@H]2C[C@@H](O)CN2C(=O)[C@H]([C@@H](C)O)NC1=O` [CASPOFUNGIN], the Ratio in the experiment with Aspergillus fumigatus [1] is 3.41; in the experiment on Aspergillus fumigatus [3], 2.9; in the experiment with Aspergillus fumigatus [15], 2.78; with Aspergillus fumigatus [17] it was 3.5. The Activity in the experiment on Aspergillus fumigatus [2] worked out at 16%; in the experiment on Aspergillus fumigatus [4], 0.125 µg/mL; in the experiment with Aspergillus fumigatus [5], 74%; in the experiment on Aspergillus fumigatus [7], 81%; in the experiment on Aspergillus fumigatus [14] it was 10%. Besides, it took 0.094 mg/L (≈ 0.086 µM) to inhibit growth against Aspergillus fumigatus [6] (MIC). Further, the minimal effective concentration in the experiment on Aspergillus fumigatus [6] (in the assay text read “by microdilution method” for “by Etest method”, read-out: MEC) worked out at 0.04 µg/mL; in the experiment with Aspergillus fumigatus [16] it was 0.25 µg/mL. For the same molecule, the values for the survival at 2.25 mg/kg with Aspergillus fumigatus [8] and in the experiment with Aspergillus fumigatus [13] were 25% and 100%, respectively. Besides, the result with Aspergillus fumigatus [9] and in the experiment on Aspergillus fumigatus [10] was Active. In addition, the result in the experiment on Aspergillus fumigatus [11] and in the experiment on Aspergillus fumigatus [12] was inactive.

`CC[C@@H]([C@H](C)O)n1ncn(-c2ccc(N3CCN(c4ccc(OC[C@@H]5CO[C@@](Cn6cncn6)(c6ccc(F)cc6F)C5)cc4)CC3)cc2)c1=O` [POSACONAZOLE]: the survival at 20 mg/kg in the experiment with Aspergillus fumigatus [18] worked out at 25%; in the experiment with Aspergillus fumigatus [20] it was 75%. Also, the values for the survival at 5 mg/kg with Aspergillus fumigatus [19] and in the experiment on Aspergillus fumigatus [21] were 70% and 16.7%, respectively.

For the origin of these results see ChEMBL document CHEMBL1275502, “Establishing in vitro-in vivo correlations for Aspergillus fumigatus: the challenge of azoles versus echinocandins” (2008).
